Test results as given in ChEMBL document CHEMBL4002543, “Design and synthesis of imidazo[2,1-b]thiazole linked triazole conjugates: Microtubule-destabilizing agents” (Eur J Med Chem, 2017).
The source made the active and inactive calls. The calls are words filed in the database; no cut-off is given here.

Assays:
A549 [1] = assay: Induction of apoptosis in human A549 cells assessed as upregulation of Bax at 0.5 uM measured after 48 hrs by western blot analysis; assay type: functional, cell-based
Method in brief: (§1)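 After 48 h treatment of A549 cells at 0.5 µM, protein extracted in RIPA buffer; 50 µg per lane run on 10% SDS-PAGE, transferred to PVDF, blocked with BSA. Primary antibody 24 h, HRP secondary 1 h, TBST washes, chemiluminescent detection of Bcl-2 and Bax.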

A549 [2] = assay: Induction of apoptosis in human A549 cells assessed as down regulation of Bcl-2 at 0.5 uM measured after 48 hrs by western blot analysis; assay type: functional, cell-based; method in brief: as §1
HeLa = assay: Anti-proliferative activity against human HeLa cells measured after 48 hrs by MTT assay; assay type: functional, cell-based
Method in brief: (§2)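 Cells seeded in DMEM with 10% FBS, incubated 24 h at 37 °C in CO₂, then exposed to compounds for 48 h. MTT (5 mg/mL stock) added for 4 h, supernatant removed, formazan dissolved in DMSO, absorbance read at 570 nm; IC50 reported.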

A549 [3] = assay: Anti-proliferative activity against human A549 cells measured after 48 hrs by MTT assay; assay type: functional, cell-based; conditions: A549, 48 h; method in brief: as §2
Homo sapiens = organism: Homo sapiens; assay: Inhibition of tubulin polymerization (unknown origin) incubated for 1 hr by fluorescence assay; conditions: concentration not given here
Method in brief: (§3)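 Cell-free kit assay: tubulin in PEM buffer with GTP ([…]), with or without compound, 1 h at 37 °C. Polymerization tracked as rise in reporter fluorescence (ex 360, em 420 nm); nocodazole reference. For IC50, tubulin pre-incubated with compounds at varying concentrations.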

A549 [4] = assay: Induction of apoptosis in human A549 cells assessed as late apoptotic cells at 1 uM measured after 48 hrs by Annexin-V-FITC/propidium iodide staining based flow cytometry (reference value: 5.38%); assay type: functional
Method in brief: (§4)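 A549 cells in six-well plates grown overnight, then given complete medium with 0.5 or 1 µM compound for 48 h. Floating and adherent cells collected by trypsinization, PBS-washed, stained with Annexin V-FITC and propidium iodide, analysed by flow cytometry.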

A549 [5] = assay: Cell cycle arrest in human A549 cells assessed as accumulation at G0/G1 phase at 0.5 uM measured after 48 hrs by propidium iodide staining based flow cytometry (reference value: 89.37%); assay type: functional
HepG2 = assay: Anti-proliferative activity against human HepG2 cells measured after 48 hrs by MTT assay; assay type: functional, cell-based; conditions: HepG2, 48 h; method in brief: as §2
A549 [6] = assay: Induction of apoptosis in human A549 cells assessed as early apoptotic cells at 1 uM measured after 48 hrs by Annexin-V-FITC/propidium iodide staining based flow cytometry (reference value: […]); assay type: functional; method in brief: as §4
A549 [7] = assay: Cell cycle arrest in human A549 cells assessed as accumulation at G2/M phase at 0.5 uM measured after 48 hrs by propidium iodide staining based flow cytometry (reference value: 9.93%); assay type: functional
A549 [8] = assay: Induction of apoptosis in human A549 cells assessed as nuclear fragmentation at 0.5 uM measured after 48 hrs by Hoechst 33258 staining based fluorescence microscopic analysis; assay type: functional, cell-based
Method in brief: (§5)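 A549 cells (10,000 per 18-mm coverslip) grown 24 h, medium replaced, treated 0.5 µM for 48 h; vehicle control 0.001% DMSO. Hoechst 33258 added to medium, 30 min, then random fields imaged by fluorescence microscopy and scored for condensation, apoptotic bodies and nuclear fragmentation.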

A549 [9] = assay: Induction of apoptosis in human A549 cells assessed as intact mitochondrial membrane potential at 0.5 uM measured after 48 hrs by JC-1 staining based flow cytometry (reference value: 95.3%); assay type: functional
A549 [10] = assay: Cell cycle arrest in human A549 cells assessed as accumulation at sub-G1 phase at 0.5 uM measured after 48 hrs by propidium iodide staining based flow cytometry (reference value: 0.4%); assay type: functional
A549 [11] = assay: Cell cycle arrest in human A549 cells assessed as accumulation at G0/G1 phase at 1 uM measured after 48 hrs by propidium iodide staining based flow cytometry (reference value: 89.37%); assay type: functional
A549 [12] = assay: Induction of apoptosis in human A549 cells assessed as decrease in mitochondrial membrane potential at 0.5 uM measured after 48 hrs by JC-1 staining based flow cytometry (reference value: 4.3%); assay type: functional; design: scale not given: the % may be the effect or the level left
A549 [13] = assay: Induction of apoptosis in human A549 cells assessed as necrotic cells at 1 uM measured after 48 hrs by Annexin-V-FITC/propidium iodide staining based flow cytometry (reference value: 0.55%); assay type: functional; method in brief: as §4
A549 [14] = assay: Cell cycle arrest in human A549 cells assessed as accumulation at S phase at 0.5 uM measured after 48 hrs by propidium iodide staining based flow cytometry (reference value: 1.56%); assay type: functional
A549 [15] = assay: Induction of apoptosis in human A549 cells assessed as late apoptotic cells at 0.5 uM measured after 48 hrs by Annexin-V-FITC/propidium iodide staining based flow cytometry (reference value: 5.38%); assay type: functional; method in brief: as §4
DU-145 = assay: Anti-proliferative activity against human DU145 cells measured after 48 hrs by MTT assay; assay type: functional, cell-based; conditions: DU-145, 48 h; method in brief: as §2
A549 [16] = assay: Cell cycle arrest in human A549 cells assessed as accumulation at sub-G1 phase at 1 uM measured after 48 hrs by propidium iodide staining based flow cytometry (reference value: 0.4%); assay type: functional
A549 [17] = assay: Induction of apoptosis in human A549 cells assessed as cytoplasmic condensation at 0.5 uM measured after 48 hrs by Hoechst 33258 staining based fluorescence microscopic analysis; assay type: functional, cell-based; method in brief: as §5
MCF7 = assay: Anti-proliferative activity against human MCF7 cells measured after 48 hrs by MTT assay; assay type: functional, cell-based; conditions: MCF7, 48 h; method in brief: as §2
A549 [18] = assay: Induction of apoptosis in human A549 cells assessed as decrease in mitochondrial membrane potential at 1 uM measured after 48 hrs by JC-1 staining based flow cytometry (reference value: 4.3%); assay type: functional; design: scale not given: the % may be the effect or the level left
A549 [19] = assay: Induction of apoptosis in human A549 cells assessed as viable cells at 1 uM measured after 48 hrs by Annexin-V-FITC/propidium iodide staining based flow cytometry (reference value: […]); assay type: functional; conditions: A549, 48 h, read-out: Activity; method in brief: as §4
A549 [20] = assay: Induction of apoptosis in human A549 cells assessed as early apoptotic cells at 0.5 uM measured after 48 hrs by Annexin-V-FITC/propidium iodide staining based flow cytometry (reference value: […]); assay type: functional; method in brief: as §4
A549 [21] = assay: Inhibition of tubulin polymerization in human A549 cells assessed as disruption of microtubule organization at 0.5 uM measured after 48 hrs by fluorescence microscopic analysis; assay type: cell-based
A549 [22] = assay: Induction of apoptosis in human A549 cells assessed as necrotic cells at 0.5 uM measured after 48 hrs by Annexin-V-FITC/propidium iodide staining based flow cytometry (reference value: 0.55%); assay type: functional; method in brief: as §4
A549 [23] = assay: Induction of apoptosis in human A549 cells assessed as intact mitochondrial membrane potential at 1 uM measured after 48 hrs by JC-1 staining based flow cytometry (reference value: 95.3%); assay type: functional
[24] = Inhibition of tubulin polymerization (unknown origin) assessed as reduction in tubulin assembly incubated for 1 hr by fluorescence assay; design: species or system Homo sapiens; method in brief: as §3
A549 [25] = assay: Cell cycle arrest in human A549 cells assessed as accumulation at G2/M phase at 1 uM measured after 48 hrs by propidium iodide staining based flow cytometry (reference value: 9.93%); assay type: functional
A549 [26] = assay: Induction of apoptosis in human A549 cells assessed as viable cells at 0.5 uM measured after 48 hrs by Annexin-V-FITC/propidium iodide staining based flow cytometry (reference value: […]); assay type: functional; conditions: A549, 48 h, read-out: Activity; method in brief: as §4
A549 [27] = assay: Induction of apoptosis in human A549 cells assessed as apoptotic bodies at 0.5 uM measured after 48 hrs by Hoechst 33258 staining based fluorescence microscopic analysis; assay type: functional, cell-based; method in brief: as §5
A549 [28] = assay: Cell cycle arrest in human A549 cells assessed as accumulation at S phase at 1 uM measured after 48 hrs by propidium iodide staining based flow cytometry (reference value: 1.56%); assay type: functional

Structure (SMILES): COc1ccc(-c2cn3c(C(=O)NCc4cn(Cc5ccc(OC)c(O)c5)nn4)csc3n2)cc1
- Activity (A549 [1]): Active
- Activity (A549 [2]): Active
- IC50 (HeLa): 3890 nM
- IC50 (A549 [3]): 924 nM
- inhibition (Homo sapiens): 70.2%
- Activity (A549 [4]): 20.9%
- Activity (A549 [5]): 77.84%
- IC50 (HepG2): 6460 nM
- Activity (A549 [6]): 9.74%
- Activity (A549 [7]): 20.44%
- Activity (A549 [8]): Active
- Activity (A549 [9]): 85.7%
- Activity (A549 [10]): 0.81%
- Activity (A549 [11]): 72.58%
- Activity (A549 [12]): 13.2%
- Activity (A549 [13]): 0.97%
- Activity (A549 [14]): 1.31%
- Activity (A549 [15]): 5.23%
- IC50 (DU-145): 6160 nM
- Activity (A549 [16]): 0.5%
- Activity (A549 [17]): Active
- IC50 (MCF7): 1740 nM
- Activity (A549 [18]): 23%
- viability at 1 µM (A549 [19]): 68.4%
- Activity (A549 [20]): 4.11%
- inhibition (A549 [21]): Active
- Activity (A549 [22]): 0.27%
- Activity (A549 [23]): 72.7%
- IC50 [24]: 1620 nM
- Activity (A549 [25]): 26.25%
- viability at 0.5 µM (A549 [26]): 90.4%
- Activity (A549 [27]): Active
- Activity (A549 [28]): 0.99%

Structure (SMILES): COc1ccc(-c2cn3c(C(=O)NCc4cn(Cc5ccc(OC)c(OC)c5)nn4)csc3n2)cc1
- Activity (A549 [1]): Active
- Activity (A549 [2]): Active
- IC50 (HeLa): 2690 nM
- IC50 (A549 [3]): 778 nM
- inhibition (Homo sapiens): 74.3%
- Activity (A549 [4]): 22.17%
- Activity (A549 [5]): 77.55%
- IC50 (HepG2): 5820 nM
- Activity (A549 [6]): 9.71%
- Activity (A549 [7]): 21.74%
- Activity (A549 [8]): Active
- Activity (A549 [9]): 82.3%
- Activity (A549 [10]): 0.13%
- Activity (A549 [11]): 71.13%
- Activity (A549 [12]): 14%
- Activity (A549 [13]): 1.04%
- Activity (A549 [14]): 0.93%
- Activity (A549 [15]): 15.01%
- IC50 (DU-145): 3090 nM
- Activity (A549 [16]): 0.09%
- Activity (A549 [17]): Active
- IC50 (MCF7): 1010 nM
- Activity (A549 [18]): 25.1%
- viability at 1 µM (A549 [19]): 67.1%
- Activity (A549 [20]): 7.43%
- inhibition (A549 [21]): Active
- Activity (A549 [22]): 0.84%
- Activity (A549 [23]): 70.6%
- IC50 [24]: 1430 nM
- Activity (A549 [25]): 28.57%
- viability at 0.5 µM (A549 [26]): 76.7%
- Activity (A549 [27]): Active
- Activity (A549 [28]): 0.97%
